{"source": "ChEMBL document CHEMBL3351942", "about": "“Rexinoids isolated from Sophora tonkinensis with a gene expression profile distinct from the synthetic rexinoid bexarotene” (J Nat Prod, 2014)", "format_in_all_cases": "cell-based", "key": {"[1]": {"assay": "Activation of LXR in mouse C2C12 cells assessed as induction of ABCA1 mRNA expression at 10 uM after 24 hrs in presence of T0901317 by quantitative RT-PCR analysis", "summary_of_the_method": "(§1)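 C2C12 myoblasts grown in DMEM/10% FBS, differentiated at confluence in 2% horse serum, medium changed every other day for 5 days; myotubes treated 24 h with or without T0901317 (1 μM). Total RNA, DNase-treated, oligo(dT) RT from 0.5 μg, SYBR green qPCR; normalized to β-actin (delta-delta Ct), fold over vehicle; mean ± SD of four determinants, one of two experiments.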"}, "3T3-L1": {"system": "3T3-L1", "assay": "Activation of PPARgamma/RXR heterodimer in mouse 3T3-L1 cell assessed as induction of adipogenesis at 10 uM after 6 days by Oil red O-staining", "summary_of_the_method": "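3T3-L1 cells grown to confluence, 2 days later induced 48 h with 10% FBS, 5 μg/mL insulin, 0.25 μM dexamethasone, 0.5 mM IBMX, then 48 h insulin-only medium; compounds in DMSO added to postdifferentiation medium for 4 days. Formalin-fixed (10%, 1 h, RT), stained with Oil red O, washed, visualized.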"}, "[2]": {"assay": "Activation of LXR in mouse C2C12 cells assessed as induction of LPL mRNA expression at 10 uM after 24 hrs by quantitative RT-PCR analysis"}, "RAW264.7 [3]": {"system": "RAW264.7", "assay": "Activation of RXR/LXR heterodimer in mouse RAW264.7 cells assessed as increase in ABCA1 mRNA level at 10 uM by quantitative RT-PCR analysis", "summary_of_the_method": "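RAW264.7 macrophages in DMEM/10% FBS, exposed 24 h with or without LXR agonist T0901317; ABCA1 mRNA by SYBR green qRT-PCR, β-actin-normalized, fold vs vehicle; means ± SD of three determinants, one of three independent experiments; one-way ANOVA, Bonferroni.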"}, "[4]": {"target": "T1, Retinoic acid receptor RXR-alpha (Homo sapiens) (UniProt P19793)", "T1 sequence (whole entry)": "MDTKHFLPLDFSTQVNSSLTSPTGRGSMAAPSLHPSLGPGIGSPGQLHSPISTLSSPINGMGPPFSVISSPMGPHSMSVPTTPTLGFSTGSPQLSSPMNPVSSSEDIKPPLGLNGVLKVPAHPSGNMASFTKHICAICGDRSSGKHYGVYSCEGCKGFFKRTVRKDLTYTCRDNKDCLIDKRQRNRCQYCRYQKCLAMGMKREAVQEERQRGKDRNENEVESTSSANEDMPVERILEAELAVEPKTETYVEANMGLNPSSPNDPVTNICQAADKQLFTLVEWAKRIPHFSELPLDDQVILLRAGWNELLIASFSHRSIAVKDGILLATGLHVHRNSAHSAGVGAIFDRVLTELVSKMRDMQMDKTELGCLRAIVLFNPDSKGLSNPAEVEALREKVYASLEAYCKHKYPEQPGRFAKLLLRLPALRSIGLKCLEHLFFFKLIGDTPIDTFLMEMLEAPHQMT", "assay": "Agonist activity at human RXR-alpha expressed in HEK293 cells coexpressing with pCMX-beta-gal at 10 uM after 24 to 48 hrs by luciferase reporter gene assay in presence of PA452 pan-antagonist", "summary_of_the_method": "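RXRα reporter in HEK293: cotransfected with RXRα expression vector, luciferase reporter and pCMX-β-gal. Eight hours after transfection, cells were treated with test compound at 10 μM with or without the RXR pan-antagonist PA452 (10 μM). Luciferase was normalized to β-galactosidase. Means ± SD of three determinants; representative of three experiments; one-way ANOVA with Bonferroni's t-test.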"}, "[5]": {"target": "T2, Oxysterols receptor LXR-alpha (Homo sapiens) (UniProt Q13133)", "T2 sequence (whole entry)": "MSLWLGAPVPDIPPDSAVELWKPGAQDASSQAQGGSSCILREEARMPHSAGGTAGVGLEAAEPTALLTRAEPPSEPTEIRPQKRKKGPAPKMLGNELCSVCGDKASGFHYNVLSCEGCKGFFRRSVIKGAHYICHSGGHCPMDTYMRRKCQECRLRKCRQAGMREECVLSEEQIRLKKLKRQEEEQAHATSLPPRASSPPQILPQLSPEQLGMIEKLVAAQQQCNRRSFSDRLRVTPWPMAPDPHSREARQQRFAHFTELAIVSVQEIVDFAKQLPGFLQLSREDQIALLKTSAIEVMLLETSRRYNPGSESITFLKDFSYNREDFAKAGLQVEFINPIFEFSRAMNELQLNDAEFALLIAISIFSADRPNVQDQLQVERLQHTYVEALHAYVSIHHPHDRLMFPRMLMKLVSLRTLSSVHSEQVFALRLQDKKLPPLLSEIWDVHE", "assay": "Activation of human LXR-alpha expressed in HEK293 cells coexpressing with pGL4.1-DR4-Luc after 24 hrs by luciferase reporter gene assay"}, "Homo sapiens [6]": {"organism": "Homo sapiens", "assay": "Activation of PPARgamma/RXR heterodimer in human hepatoma cells assessed as increase in ANGPTL4 mRNA level at 10 uM by quantitative RT-PCR analysis", "summary_of_the_method": "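HLE human hepatoma cells (DMEM, 10% FBS, 37 °C, 5% CO2) treated with or without rosiglitazone; ANGPTL4 mRNA by SYBR green qRT-PCR, β-actin-normalized delta-delta Ct, fold vs vehicle; means ± SD of three determinants, representative of three experiments.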"}, "Homo sapiens [7]": {"organism": "Homo sapiens", "assay": "Activation of RXR/VDR heterodimer in human hepatoma cells assessed as increase in CYP24A1 mRNA level at 10 uM in presence of VDR agonist calcitriol by quantitative RT-PCR analysis", "summary_of_the_method": "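HLE hepatoma cells treated 24 h with or without VD3 (0.1 μM); CYP24A1 mRNA by SYBR green qRT-PCR normalized to β-actin (delta-delta Ct), fold over vehicle; means ± SD of three determinants, representative of three experiments.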"}, "F9": {"system": "F9", "assay": "Activation of RAR/RXR heterodimer in mouse F9 cells assessed as increase in CYP26A1 mRNA level at 10 uM by quantitative RT-PCR analysis", "summary_of_the_method": "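F9 teratocarcinoma cells on 0.2% gelatin-coated dishes in DMEM/10% FBS; 24 h exposure with or without atRA (0.1 μM). CYP26A1 mRNA by qRT-PCR normalized to β-actin, fold vs vehicle; means ± SD of three determinants, one of three experiments; ANOVA/Bonferroni.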"}, "RAW264.7 [8]": {"system": "RAW264.7", "assay": "Activation of RXR/LXR heterodimer in mouse RAW264.7 cells assessed as increase in ABCA1 protein level at 10 uM after 24 hrs in presence of T0901317 by Western blotting analysis"}, "[9]": {"assay": "Activation of LXR in mouse C2C12 cells assessed as induction of ABCA1 mRNA expression at 10 uM after 24 hrs by quantitative RT-PCR analysis", "summary_of_the_method": "as §1"}}, "note": "Active and inactive are the calls of the source. The rule behind the calls is not given here."}
{"smiles": "CC(C)=CCc1cc([C@@H]2CC(=O)c3ccc(O)c(CC=C(C)C)c3O2)cc2c1OC(C(C)(C)O)C2", "note": "(stereo partly specified)", "values": [{"measurement": "Activity", "setting": "[1]", "value": "Active"}, {"measurement": "Activity", "setting": "3T3-L1", "value": "Active"}, {"measurement": "Activity", "setting": "[2]", "value": "Active"}, {"measurement": "Activity", "setting": "RAW264.7 [3]", "value": "Active"}, {"measurement": "Activity", "setting": "[4]", "value": "inactive"}, {"measurement": "Activity", "setting": "[5]", "value": "inactive"}, {"measurement": "Activity", "setting": "Homo sapiens [6]", "value": "Active"}, {"measurement": "Activity", "setting": "Homo sapiens [7]", "value": "inactive"}, {"measurement": "Activity", "setting": "F9", "value": "Active"}, {"measurement": "Activity", "setting": "RAW264.7 [8]", "value": "Active"}, {"measurement": "Activity", "setting": "[9]", "value": "Active"}]}
